In PubChem BioAssay AID624466 (The Scripps Research Institute Molecular Screening Center, 2012):
Among all 360,000 compounds or so, about 5,400 (1.5%) were called active.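 Rule for the calls: active = inhibition above a per-plate cutoff, the mean inhibition of test compounds on that plate plus 3 SD (cut at about 49% in these data); inactive = the rest.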 The sample as a whole holds a higher share of actives than the screen did.

What follows are compounds tested against Trace amine-associated receptor 1 (Homo sapiens) (UniProt Q96RJ0) (assay: human TAAR1 antagonists, primary screen, Fluo-8 calcium fluorescence, CHO RD-HGA16 cells (AID 624466;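 note: 0% = DMSO plus EC80 beta-PEA response and 100% = DMSO alone without agonist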)). Conditions: CHO RD-HGA16 TAAR1, Fluo-8 calcium fluorescence, antagonist; at 3 µM; hits give high values.
Procedure, shortened: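 Test system: CHO RD-HGA16 cells bearing hTAAR1 | Reagent: β-PEA, EC80 | Compound dosing: 3 µM, single point | Schedule: Dye loading 75 min at 37 °C, then 30 min room temperature | Signal: Calcium fluorescence with Fluo-8 | Evaluation: Percent inhibition of PEA-evoked calcium signal, max/basal emission ratio | Control set: DMSO-only wells and EC80 β-PEA-stimulated wells | Repeats: Singlicate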

Chain of Trace amine-associated receptor 1 (Homo sapiens) (Q96RJ0 whole entry, looked up): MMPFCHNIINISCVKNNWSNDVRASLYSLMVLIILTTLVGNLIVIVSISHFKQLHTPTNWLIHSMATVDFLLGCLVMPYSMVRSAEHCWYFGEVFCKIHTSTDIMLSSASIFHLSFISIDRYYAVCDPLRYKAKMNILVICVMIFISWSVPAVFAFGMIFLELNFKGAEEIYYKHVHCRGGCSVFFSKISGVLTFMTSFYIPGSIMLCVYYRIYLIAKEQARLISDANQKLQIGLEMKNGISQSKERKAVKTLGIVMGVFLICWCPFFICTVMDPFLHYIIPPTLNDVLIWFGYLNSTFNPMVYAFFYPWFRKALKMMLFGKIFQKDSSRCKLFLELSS

| Structure (SMILES) | inhibition |
| --- | --- |
| Cc1ccc(F)cc1S(=O)(=O)Nc1cccc(C(=O)N2CCCC(C(N)=O)C2)c1 (stereo not given) | -13.3% (inactive) |
| CC(C)Nc1nnc(SC(C)C(=O)N(C)C2CCCCC2)s1 (stereo not given) | -5.6% (inactive) |
| CCCn1nc(C(=O)Nc2ccc3nc(C)sc3c2)c2ccccc2c1=O | -20.5% (inactive) |
| O=S(=O)(c1cccs1)N1CCCc2nc(-c3ccc(Br)cc3)ccc21 | 58% (active) |
| O=C(CN1CCSCC1)N/N=C/c1ccc(Cl)cc1 | -17.2% (inactive) |
| COc1ccccc1CC1(C)C(=O)Nc2ccc(OC(F)(F)F)cc21 (stereo not given) | -12.2% (inactive) |
| COc1ccc(Cl)cc1NC(=O)CN(C)C(=O)c1cn(-c2ccccc2)nc1-c1cccs1 | 12.7% (inactive) |
| CCCCc1c(-c2ccc(Cl)cc2)ncn1CCc1ccccc1OC | 49.6% (active) |
| O=C(NN=Cc1ccco1)C(=O)Nc1ccc(Cl)c([N+](=O)[O-])c1 | 8.28% (inactive) |
| CCCc1c(-c2ccccc2F)ncn1Cc1ccccc1OC | -7.18% (inactive) |
| Cc1cc(C(C)(C)C)oc1C(=O)N(CC(=O)NC1CCCC1)Cc1ccc(Cl)cc1 | 56.4% (active) |
| COC(=O)COc1ccc(S(=O)(=O)N2CCOCC2)cc1 | -11.5% (inactive) |
| C=CCC[C@H](Cc1ccc(F)cc1)C(=O)OC[C@@H](NC(=O)[C@@H](CC=C)CC(=O)N[C@H](CO)Cc1ccccc1)C(C)(C)C | 37.2% (inactive) |
| CC(=O)N1CCCc2cc(S(=O)(=O)N3CCCC(C(=O)N4CCN(c5cccc(Cl)c5)CC4)C3)ccc21 (stereo not given) | 83.6% (active) |
| Cc1nn2c(NCCN(C)C)c3c(nc2c1-c1ccccc1)CCC3 | -32.4% (inactive) |
| CSCCC(NC(=O)COc1ccccc1)C(=O)OCCOc1ccc(F)cc1 (stereo not given) | 37.1% (inactive) |
| CCCOc1ccc(F)cc1-c1cc(C(=O)Nc2ccc(F)c(Cl)c2)[nH]n1 | 38.5% (inactive) |
| COC(=O)C1=C(C)NC(=S)NC1c1ccc(OC)cc1 (stereo not given) | -22.6% (inactive) |
| Cc1ccc(NC(=O)COC(=O)CNC(=O)c2ccc(Cl)cc2Cl)cc1S(=O)(=O)N1CCOCC1 | -20.3% (inactive) |
| CC(C)c1ccc(C=NNc2ccc([N+](=O)[O-])cn2)cc1 | 17.1% (inactive) |
| Cc1ccc(C(=O)N/C(=C\c2ccc(F)cc2)C(=O)NCCN2CCOCC2)cc1 | 0.72% (inactive) |
| Cc1ccc(CN(CC(=O)NC2CCCCC2)C(=O)c2csnn2)cc1 | 10.9% (inactive) |
| COc1cc(C(C(=O)NC2CCCC2)N(Cc2ccccc2)C(=O)c2snc(C(N)=O)c2N)ccc1O (stereo not given) | 23.1% (inactive) |

| Structure (SMILES) | inhibition |
| --- | --- |
| OC(CCl)CCl | -9.09% (inactive) |
| CCn1c(/C=C/Nc2ccccc2)[n+](CC)c2ccc(C(=O)OCC(F)(F)F)cc21 | -27.5% (inactive) |
| COC(=O)c1ccc(CN2C(=O)[C@]3(OCCC=C[C@H]3C)c3c(Br)cccc32)cc1 | -17.5% (inactive) |
| Cc1ccc(CNC(=O)CCNS(=O)(=O)c2ccc(Br)s2)cc1 | 5.04% (inactive) |
| COc1cccc(CNC(=O)[C@H]2CCCN2C(=O)[C@H]2CCCN2C(=O)c2ccc(F)cc2)c1 | -14.1% (inactive) |
| O=C(CN1C(=O)c2cccnc2Oc2ccc(Cl)cc21)NCCc1ccccc1 | 12.2% (inactive) |
| Nc1c(NCCc2ccccc2)c2ccccc2oc1=O | 66.7% (active) |
| O=C(Nc1ccc(S(=O)(=O)N2CCCCCC2)cc1)c1c(F)cccc1F | -11.6% (inactive) |
| COc1ccc(C(=O)NC(=S)NNC(=O)CCc2ccccc2)cc1 | 66.2% (active) |
| CCOc1ccc(C(=O)NC(=S)Nc2ccc(NC(=O)C(C)C)cc2)cc1[N+](=O)[O-] | 38.4% (inactive) |
| COc1ccc(C(=O)Nc2nc(-c3ccc(S(=O)(=O)N4CCOCC4)cc3)cs2)cc1 | 60.4% (active) |
| O=C(NCc1ccccc1)C1c2ccccc2OCC(=O)N1CCCN1CCOCC1 (stereo not given) | -17.4% (inactive) |
| CCOc1ncccc1C(=O)OCC(=O)c1c[nH]c2ccccc12 | 42% (inactive) |
| Cc1cc(Br)cn2c(Cc3ccccc3C(F)(F)F)c(-c3ccc(C#N)cc3)nc12 | 3.16% (inactive) |
| C[C@H]1[C@H](c2ccccc2)Oc2cc(Br)ccc2S(=O)(=O)N1Cc1cccc(F)c1 | 0.32% (inactive) |
| O=C1C=C(c2ccc(Cl)cc2)C(=O)N1Nc1ccccc1 | 74.6% (active) |
| COc1ccccc1OCCNC(=O)C(CCSC)NC(=O)COc1ccccc1 (stereo not given) | -26.3% (inactive) |
| CC(C)N(Cc1ccccc1)C(=O)COC(=O)c1ccccc1SCC(=O)N1CCCC1 | 64% (active) |
| O=C(COc1ccc(Cl)cc1)NC(=S)Nc1ccccc1N1CCOCC1 | -2.14% (inactive) |
| CCCCCCCC[n+]1cccc(C(=O)N2c3c(nc(N)[nH]c3=O)NC(C)C2C)c1 (stereo not given) | -7.7% (inactive) |
| Cc1cc(NC(=O)COC(=O)c2ccc(F)c(S(=O)(=O)N3CCOCC3)c2)no1 | -19.8% (inactive) |
| O=c1c2cc(-c3ccccc3)sc2nc2n1N=C(c1cccs1)CS2 | -11.2% (inactive) |
| COc1cccc(/C=N/Nc2cc(C)nc(-c3ccccc3O)n2)c1O | 64.5% (active) |

| Structure (SMILES) | inhibition |
| --- | --- |
| Cc1cc2c(cc1S(=O)(=O)CCC(=O)NCc1ccccc1)OCC(=O)N2 | 8.55% (inactive) |
| CC(=O)c1ccc(S(=O)(=O)NCC2CCN(C(=O)C(=O)c3cccs3)CC2)cc1 | -6.62% (inactive) |
| C=CCn1c(=O)c(C(=O)NCc2ccc3c(c2)OCO3)c(O)c2ccccc21 | -8.39% (inactive) |
| O=C1N[C@@H](c2ccccc2)COC(=O)[C@H](Cc2ccc(F)cc2)C/C=C\C[C@@H]1CC(=O)N(CCO)Cc1ccccc1 | 42.8% (inactive) |
| O=C(NC1CCC(O)CC1)c1ccccc1OCc1ccc(F)cc1 (stereo not given) | -21.4% (inactive) |
| COc1ccc(NC(=O)CCS(=O)(=O)c2cc3c(cc2Cl)NC(=O)CO3)cc1OC | -9.29% (inactive) |
| Cc1cc(C)c([N+](=O)[O-])cc1-c1ccc(/C=N/NC(=O)c2nonc2N)o1 | 52% (active) |
| c1ccc(C2CNCc3c2ccc2ccccc32)cc1 (stereo not given) | 81.3% (active) |
| Cc1ccccc1NC(=O)Cc1nc(COC(=O)CNC(=O)c2ccc(Cl)cc2Cl)cs1 | -26.5% (inactive) |
| CN(C(=O)c1cccc(OC2CCN(S(=O)(=O)N(C)C)CC2)c1)C1CCOC1 (stereo not given) | -15.9% (inactive) |
| CCC1(C)COC(c2ccc(OC)c(OC)c2)OC1 (stereo not given) | -18.6% (inactive) |
| Cc1cc(C)c2cc(C#N)c(N3CCNCC3)nc2c1 | 76.6% (active) |
| O=C(COC(=O)c1ccccc1SCC(=O)N1CCCC1)Nc1ccccc1OC(F)F | 56.5% (active) |
| CC(C)OCCCNc1ncnc2c1[nH]c1ccc(F)cc12 | 51.5% (active) |
| CC(C)[C@@H](C)/C=C/[C@@H](C)[C@H]1CC[C@@H]2[C@]1(C)CCC1[C@]23C=C[C@]2(C[C@@H](O)CC[C@]12C)N(c1ccc([N+](=O)[O-])cn1)O3 (stereo not given in full) | -12% (inactive) |
| COC(=O)c1ccc(C23CC4(C2)[C@H](CN(Cc2cccnc2)[C@@H]4c2ccccc2)C3c2ccc(Cl)nc2)cc1 (stereo not given in full) | 34.6% (inactive) |
| CCO[C@H]1OC(C(=O)NCc2ccccc2)=C[C@@H](c2coc3ccccc3c2=O)[C@@H]1CCCO | 1.58% (inactive) |
| CC(=O)C1=CCC(c2ccccc2)N(S(=O)(=O)c2ccc(C)cc2)C1 (stereo not given) | -17.1% (inactive) |
| COc1ccc2[nH]c(C(=O)N/N=C/c3cc(OC)c(OC)c(OC)c3)cc2c1 | 50.5% (active) |
| C=CCN=C1NC(c2cccc(C(F)(F)F)c2)C(C(=O)OC)=C(C)N1C (stereo not given) | 5.15% (inactive) |
| COC(=O)Nc1nc2ccc(C(=O)C3CC3)cc2[nH]1 | -3.23% (inactive) |
| Cc1cccc(NC(=O)c2nc[nH]c2C(=O)NCC(=O)OCc2ccccc2)c1 | 64% (active) |
| Cc1c(C(=O)Nc2ccccc2Cl)oc2ccc(S(=O)(=O)N3CCC4(CC3)OCCO4)cc12 | 46.8% (inactive) |

| Structure (SMILES) | inhibition |
| --- | --- |
| Cc1cccc(C(=O)Nc2ccc(Oc3cnccn3)cc2)c1 | -6.75% (inactive) |
| O=C(NCCc1ccc(F)cc1)c1ccc(S(=O)(=O)N2CCCCC2)cc1 | -0.8% (inactive) |
| CC1CN(S(=O)(=O)c2ccc(C(=O)Nc3sccc3C(N)=O)cc2)CC(C)O1 (stereo not given) | 9.54% (inactive) |
| CCCCC(=O)NNC(=S)NC(=O)C(c1ccccc1)c1ccccc1 | 106% (active) |
| Cc1cc2nc(-c3ccc(F)cc3)c(Cc3ccsc3)n2c(C)c1Br | -3.77% (inactive) |
| O=S(=O)(NCc1ccco1)c1cnc(Cl)c(Cl)c1 | -4.49% (inactive) |
| CC(=O)Oc1ccc(Cn2c(C)c(C(=O)NCc3ccc(C#N)cc3)sc2=O)cc1 | 85.1% (active) |
| O=C(CCNC(=O)Cn1ccc2ccccc2c1=O)NCCC1=CCCCC1 | -24.7% (inactive) |
| CS(=O)(=O)N1CCc2cc(C(=O)Nc3ccccc3)ccc21 | 9.11% (inactive) |
| O=C(COC(=O)c1ccc(S(=O)(=O)N2CCc3ccccc3C2)cc1)NC(=O)NCc1ccco1 | 0.28% (inactive) |
| C[C@H](O)[C@@H]1CN2CCc3ccc(-c4ccc5c(c4)OCO5)cc3[C@@H]2C[C@@H]1N(C)C(=O)C1CCCCC1 | -24.1% (inactive) |
| COC(=O)c1c(-c2ccc(OC)cc2)c2c(c3c4ccccc4n(S(=O)(=O)c4ccc(C)cc4)c13)C(=O)N(C)C2 | -15.3% (inactive) |
| COc1cc(/C=N\NC(=O)c2nonc2N)c(OC)cc1Br | -10.8% (inactive) |
| CCOC(=O)[C@]12CCCC=C1N(CCC1=CCCCC1)C(=O)[C@H](CC(=O)NCCCCc1ccccc1)C2 | -5.96% (inactive) |
| Cc1cc(Br)ccc1NC(=O)c1sc2ncn(CC(=O)N3CCN(c4ccccn4)CC3)c(=O)c2c1C | 12% (inactive) |
| Cc1ccccc1NC(=O)Cc1nc(COC(=O)c2cccnc2Cl)cs1 | 10.4% (inactive) |
| Cn1cnc2c1c(=O)n(Cc1c(Cl)cccc1Cl)c(=O)n2C | -4.09% (inactive) |
| COC(=O)c1ccc2nc(-c3cccc(Br)c3)c(Cc3ccccc3C(F)(F)F)n2c1 | -12.6% (inactive) |
| O=c1[nH]c(-c2ccccc2)cn1C1CCN(Cc2ccc(-c3nc4ccc(F)cc4nc3-c3ccccc3)cc2)CC1 | 9.33% (inactive) |
| O=C1NC[C@H](Cc2ccc(O)cc2)N(C[C@@H]2CCCN2C[C@H](Cc2ccccc2)N2C[C@H](Cc3ccccc3)N(CC3CCCCC3)C(=O)C2=O)C1=O | -20.1% (inactive) |
| Cc1ccc(NC(=O)c2ccc(CSc3ncnc4nc[nH]c34)cc2)c(C)c1 | 56.7% (active) |
